According to ChEMBL document CHEMBL1157623, “Benzyl 1,2,3,5,11,11a-hexahydro-3,3-dimethyl-1-oxo-6H-imidazo[3',4':1,2]pyridin[3,4-b]indole-2-substituted acetates: One-pot-preparation, anti-tumor activity, docking toward DNA and 3D QSAR analysis” (Bioorg Med Chem, 2010):

How the values were obtained:
Mus musculus [1] = assay: Toxicity in ICR mouse xenografted with mouse S180 cells assessed as femur weight at 1 mg/kg, ip administered 24 hrs after tumor implantation daily for 7 consecutive days measured after 24 hrs of last dose (Rvb=0.056 +/- 0.006 g); type: organism-based, CCRF S-180; set-up: dose 1 mg/kg, route intraperitoneal; details: in vivo
Mus musculus [2] = assay: Neurotoxicity in ICR mouse assessed as occurrence of neurotoxic behavior at 10 to 500 mg/kg, ip measured up to 7 days post dose; type: toxicity, organism-based; set-up: dose 10-500 mg/kg, route intraperitoneal; details: in vivo, 168 h
Summary of the method: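 Healthy ICR mice, 10–12 weeks old, 12 per group (six male, six female), fasted overnight with water available. Single ip injection of 10, 100 or 500 mg/kg in 0.2 mL 0.9% saline. Monitored continuously up to 7 days for abnormal behavior (tremor, twitch, jumping, tetanus, supination) or death. Sacrificed on day 7; heart, liver and kidneys checked macroscopically.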

Mus musculus [3] = assay: Toxicity in ICR mouse assessed as change in heart weight at 10 to 500 mg/kg, ip measured on day 7 post dose by necroscopy; type: organism-based; set-up: dose 10-500 mg/kg, route intraperitoneal; details: in vivo
Mus musculus [4] = assay: Toxicity in ICR mouse assessed as change in liver weight at 10 to 500 mg/kg, ip measured on day 7 post dose by necroscopy; type: organism-based; set-up: dose 10-500 mg/kg, route intraperitoneal; details: in vivo
Mus musculus [5] = assay: Toxicity in ICR mouse assessed as change in kidney weight at 10 to 500 mg/kg, ip measured on day 7 post dose by necroscopy; type: organism-based; set-up: dose 10-500 mg/kg, route intraperitoneal; details: in vivo
Mus musculus [6] = assay: Toxicity in ICR mouse assessed as mortality up to 500 mg/kg, ip measured after 7 days post dose; type: organism-based; set-up: dose 500 mg/kg, route intraperitoneal; details: in vivo, 168 h
Summary of the method: (§1)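 ICR mice, 10–12 weeks old, of both sexes (six males and six females, 12 per group), housed at 21 °C and fasted overnight with water available. They received a single ip injection of 10, 100 or 500 mg/kg in 0.2 mL 0.9% saline. Mice were watched continuously for 7 days for neurotoxic behaviour or death, then killed on day 7 and checked macroscopically (heart, liver, kidneys). LD50 was estimated graphically.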

[7] = Toxicity in ip dosed ICR mouse measured after 7 days post dose; type: organism-based; details: in vivo; summary of the method: as §1
[8] = Lipophilicity, log K at 10 uM after 40 mins by HPLC analysis; type: physicochemical
Summary of the method: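 Sample at 10^-5 M analysed by reversed-phase C18 HPLC, eluted with CH3OH/H2O 0.7/0.3 at 1 mL/min for 40 min, UV detection at 254.8 nm. Retention time tR recorded; acetone peak taken as t0 (1.591 min). Log K = Log[(tR − t0)/t0].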

A549 = assay: Antiproliferative activity against human A549 cells after 3 days by sulforhodamine B assay; type: functional, cell-based; details: A549, 72 h
Summary of the method: (§2)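 Freshly trypsinized cells seeded at 5000 per well; compounds added from DMSO-diluted stock at 60, 6, 0.6, 0.06 and 0.006 µM. After 3 days, attached cells were fixed with cold 10% trichloroacetic acid, stained with 0.4% sulforhodamine B, the bound dye solubilized, and absorbance read at 562 nm. IC50 is the concentration reducing cell growth by 50%, averaged from at least three independent determinations.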

PC-3 = assay: Antiproliferative activity against human PC3 cells after 3 days by sulforhodamine B assay; type: functional, cell-based; details: PC-3, 72 h; summary of the method: as §2
MCF7 = assay: Antiproliferative activity against human MCF7 cells after 3 days by sulforhodamine B assay; type: functional, cell-based; details: MCF7, 72 h; summary of the method: as §2
KB = assay: Antiproliferative activity against human KB cells after 3 days by sulforhodamine B assay; type: functional, cell-based; details: 72 h; summary of the method: as §2
[9] = Antiproliferative activity against human KBVIN cells after 3 days by sulforhodamine B assay; type: functional, cell-based; details: 72 h; summary of the method: as §2
CCRF S-180 [10] = assay: Antitumor activity against mouse S180 cells xenografted in ICR mouse assessed as tumor weight at 1 mg/kg, ip administered 24 hrs after tumor implantation daily for 7 consecutive days measured after 24 hrs of last dose (Rvb=1.602 +/- 0.391 g); type: functional; details: route intraperitoneal
Mus musculus [11] = assay: Toxicity in ICR mouse xenografted with mouse S180 cells assessed as body weight at 1 mg/kg, ip administered 24 hrs after tumor implantation daily for 7 consecutive days measured after 24 hrs of last dose (Rvb=33.3 +/- 2.32 g); type: organism-based, CCRF S-180; set-up: dose 1 mg/kg, route intraperitoneal; details: in vivo
Mus musculus [12] = assay: Toxicity in ICR mouse xenografted with mouse S180 cells assessed as heart weight at 1 mg/kg, ip administered 24 hrs after tumor implantation daily for 7 consecutive days measured after 24 hrs of last dose (Rvb=0.17 +/- 0.01 g); type: organism-based, CCRF S-180; set-up: dose 1 mg/kg, route intraperitoneal; details: in vivo
Mus musculus [13] = assay: Toxicity in ICR mouse xenografted with mouse S180 cells assessed as brain weight at 1 mg/kg, ip administered 24 hrs after tumor implantation daily for 7 consecutive days measured after 24 hrs of last dose (Rvb=0.31 +/- 0.01 g); type: organism-based, CCRF S-180; set-up: dose 1 mg/kg, route intraperitoneal; details: in vivo
Mus musculus [14] = assay: Toxicity in ICR mouse xenografted with mouse S180 cells assessed as liver weight at 1 mg/kg, ip administered 24 hrs after tumor implantation daily for 7 consecutive days measured after 24 hrs of last dose (Rvb=2.36 +/- 0.20 g); type: organism-based, CCRF S-180; set-up: dose 1 mg/kg, route intraperitoneal; details: in vivo
Mus musculus [15] = assay: Toxicity in ICR mouse xenografted with mouse S180 cells assessed as spleen weight at 1 mg/kg, ip administered 24 hrs after tumor implantation daily for 7 consecutive days measured after 24 hrs of last dose (Rvb=0.22 +/- 0.04 g); type: organism-based, CCRF S-180; set-up: dose 1 mg/kg, route intraperitoneal; details: in vivo
Mus musculus [16] = assay: Toxicity in ICR mouse xenografted with mouse S180 cells assessed as kidney weight at 1 mg/kg, ip administered 24 hrs after tumor implantation daily for 7 consecutive days measured after 24 hrs of last dose (Rvb=0.23 +/- 0.02 g); type: organism-based, CCRF S-180; set-up: dose 1 mg/kg, route intraperitoneal; details: in vivo
CCRF S-180 [17] = assay: Antitumor activity against mouse S180 cells xenografted in ICR mouse assessed as tumor weight at 0.1 mg/kg, ip administered 24 hrs after tumor implantation daily for 7 consecutive days measured after 24 hrs of last dose (Rvb=1.602 +/- 0.391 g); type: functional; details: route intraperitoneal
CCRF S-180 [18] = assay: Antitumor activity against mouse S180 cells xenografted in ICR mouse assessed as tumor weight at 0.01 mg/kg, ip administered 24 hrs after tumor implantation daily for 7 consecutive days measured after 24 hrs of last dose (Rvb=1.602 +/- 0.391 g); type: functional; details: route intraperitoneal
CCRF S-180 [19] = assay: Antitumor activity against mouse S180 cells xenografted in ip dosed ICR mouse assessed as decrease in tumor weight administered 24 hrs after tumor implantation daily for 7 consecutive days measured after 24 hrs of last dose; type: functional, organism-based

Row | log K [8] | IC50 (A549) [µM] | IC50 (PC-3) [µM] | IC50 (MCF7) [µM] | IC50 (KB) [µM] | Structure (SMILES) | IC50 [9] [µM] | Activity (CCRF S-180 [10]) [g] | further results
1 | 0.16 | 39.6 | 17 | 20.2 | 43.5 | CC1(C)N2Cc3[nH]c4ccccc4c3C[C@H]2C(=O)N1[C@@H](CC(N)=O)C(=O)OCc1ccccc1 | 50.1 | 1.604 | 
2 | 0.87 | 8.34 | 4.24 | 4.61 | 32.9 | CC1(C)N2Cc3[nH]c4ccccc4c3C[C@H]2C(=O)N1[C@@H](CCCCNC(=O)OCc1ccccc1)C(=O)OCc1ccccc1 | 30.6 | 1.613 | 
3 | 1.05 | 33.6 | 35.4 | 37 | 40 | CC1(C)N2Cc3[nH]c4ccccc4c3C[C@H]2C(=O)N1[C@@H](CCC(=O)OCc1ccccc1)C(=O)OCc1ccccc1 | 37.9 | 1.578 | 
4 | 0.25 | 38.4 | 10 | 20.4 | 42.1 | CC1(C)N2Cc3[nH]c4ccccc4c3C[C@H]2C(=O)N1[C@@H](CCC(N)=O)C(=O)OCc1ccccc1 | 40 | 1.696 | 
5 | 1.02 | 23.3 | 13.9 | 19.8 | 38.2 | CC1(C)N2Cc3[nH]c4ccccc4c3C[C@H]2C(=O)N1[C@@H](COCc1ccccc1)C(=O)OCc1ccccc1 | 42.3 | 1.793 | 
6 | 1.05 | 35.3 | 40.6 | 43 | 46.4 | CC1(C)N2Cc3[nH]c4ccccc4c3C[C@H]2C(=O)N1[C@@H](Cc1ccccc1)C(=O)OCc1ccccc1 | 41.1 | 1.6 | 
7 | 0.8 | 43.6 | 10.3 | 21.1 | 50.1 | CCC(C)[C@@H](C(=O)OCc1ccccc1)N1C(=O)[C@@H]2Cc3c([nH]c4ccccc34)CN2C1(C)C (stereo partly specified) | 50.9 | 2.846 | 

Further lines, the molecule ahead of its results:

Row | Structure (SMILES) | log K [8] | IC50 (A549) [µM] | IC50 (PC-3) [µM] | IC50 (MCF7) [µM] | IC50 (KB) [µM] | IC50 [9] [µM] | Activity (CCRF S-180 [10]) [g] | further results
8 | CC1(C)N2Cc3[nH]c4ccccc4c3C[C@H]2C(=O)N1[C@@H](Cc1ccc(O)cc1)C(=O)OCc1ccccc1 | 0.49 | 0.12 | 0.69 | 4.44 | 18 | 8.35 | 1.046 | Activity (Mus musculus [1]): 0.056 g; Activity (Mus musculus [2]): Non-toxic; Activity (Mus musculus [3]): Non-toxic; Activity (Mus musculus [4]): Non-toxic; Activity (Mus musculus [5]): Non-toxic; Activity (Mus musculus [6]): Non-toxic; LD50 at 168 h [7]: > 500 mg/kg; Activity (Mus musculus [11]): 35.85 g; Activity (Mus musculus [12]): 0.16 g; Activity (Mus musculus [13]): 0.32 g; Activity (Mus musculus [14]): 2.35 g; Activity (Mus musculus [15]): 0.23 g; Activity (Mus musculus [16]): 0.23 g
9 | CC(C)C[C@@H](C(=O)OCc1ccccc1)N1C(=O)[C@@H]2Cc3c([nH]c4ccccc34)CN2C1(C)C | 0.92 | 30.6 | 7.06 | 14.7 | 41.1 | 32.5 | 2.05 | 
10 | CC(C)[C@@H](C(=O)OCc1ccccc1)N1C(=O)[C@@H]2Cc3c([nH]c4ccccc34)CN2C1(C)C | 0.73 | 44.9 | 8.47 | 33.7 | 52 | 52.2 | 2.003 | 
11 | COc1cccc2c1C(=O)c1c(O)c3c(c(O)c1C2=O)C[C@@](O)(C(=O)CO)C[C@@H]3O[C@H]1C[C@H](N)[C@H](O)[C@H](C)O1 [DOXORUBICIN] |  |  |  |  |  |  | 0.817 | Activity (Mus musculus [1]): 0.046 g; Activity (Mus musculus [11]): 27.28 g; Activity (Mus musculus [12]): 0.15 g; Activity (Mus musculus [13]): 0.32 g; Activity (Mus musculus [14]): 2 g; Activity (Mus musculus [15]): 0.11 g; Activity (Mus musculus [16]): 0.19 g
12 | C[C@@H](C(=O)OCc1ccccc1)N1C(=O)[C@@H]2Cc3c([nH]c4ccccc34)CN2C1(C)C | 0.44 | 59.1 | 48 | 57 | 60.3 | 55.7 | 1.418 | 
13 | CC1(C)N2Cc3[nH]c4ccccc4c3C[C@H]2C(=O)N1[C@@H](CC(=O)OCc1ccccc1)C(=O)OCc1ccccc1 | 0.96 | 0.15 | 0.04 | 7.01 | 36.3 | 38.6 | 0.746 | Activity (Mus musculus [1]): 0.057 g; Activity (Mus musculus [2]): Non-toxic; Activity (Mus musculus [3]): Non-toxic; Activity (Mus musculus [4]): Non-toxic; Activity (Mus musculus [5]): Non-toxic; Activity (Mus musculus [6]): Non-toxic; LD50 at 168 h [7]: > 500 mg/kg; Activity (CCRF S-180 [17]): 1.013 g; Activity (CCRF S-180 [18]): 1.305 g; Activity (CCRF S-180 [19]): Dose-dependent effect; Activity (Mus musculus [11]): 33.37 g; Activity (Mus musculus [12]): 0.17 g; Activity (Mus musculus [13]): 0.31 g; Activity (Mus musculus [14]): 2.26 g; Activity (Mus musculus [15]): 0.24 g; Activity (Mus musculus [16]): 0.23 g
14 | CC1(C)N(CC(=O)OCc2ccccc2)C(=O)[C@@H]2Cc3c([nH]c4ccccc34)CN21 | 0.32 | 7.92 | 9.98 | 10.4 | 22.5 | 12.2 | 0.916 | Activity (Mus musculus [1]): 0.055 g; Activity (Mus musculus [2]): Non-toxic; Activity (Mus musculus [3]): Non-toxic; Activity (Mus musculus [4]): Non-toxic; Activity (Mus musculus [5]): Non-toxic; Activity (Mus musculus [6]): Non-toxic; LD50 at 168 h [7]: > 500 mg/kg; Activity (Mus musculus [11]): 33.75 g; Activity (Mus musculus [12]): 0.16 g; Activity (Mus musculus [13]): 0.3 g; Activity (Mus musculus [14]): 2.25 g; Activity (Mus musculus [15]): 0.24 g; Activity (Mus musculus [16]): 0.22 g
